# LMPTP inh: LMPTP (human) inhibition. P24666. recombinant LMPTP-A, OMFP fluorogenic substrate, fluorescence intensity. inhibition, % at 20 µM. 360,000 compounds, 0.22% hits. AID 651560;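 active = compounds that cut the enzyme signal by at least half of the control window in the single-dose screen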;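 also: plate controls were DMSO wells with enzyme plus substrate for no effect and substrate without enzyme for full effect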
#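 Assay system: LMPTP-A enzyme. Input: 0.625 nM LMPTP-A final. Probe or stimulus: 400 µM OMFP. Compound dosing: single 20 µM dose. Schedule: 50 min dark incubation at room temperature. Detection: fluorescence intensity of OMFP turnover product. Read-out: percent inhibition versus substrate-only and uninhibited controls. Benchmarks: no-enzyme low control, uninhibited high control.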
# Rpn11 block: inhibitors of human proteasome Rpn11. human 26S proteasome, Ub4-pepOG fluorescence polarization; 20S core pre-blocked with epoxomicin. inhibition, % at 20 µM. O00487. 360,000 compounds, 0.59% hits. AID 588493;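 active = inhibition at 20 µM, scaled to each plate's controls, above about 33%, limit read from the data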
# Scp1 inh: inhibitors of human Scp-1 phosphatase; Q9GZU7; Recombinant Scp1, phosphopeptide, malachite green phosphate absorbance; inhibition, % at 20 µM; 340,000 compounds, 0.88% hits; AID 493091;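 active = inhibition above about 50% at 20 µM, limit read from the data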;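 also: plate controls were DMSO wells with enzyme for no effect and wells lacking enzyme for full effect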
#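 Test system: SCP-1 catalytic domain; Buffer or medium: Acidic Tris acetate buffer with magnesium and detergent; Also added: Phosphorylated 17-residue peptide substrate; Compound: single 20 µM dose, 1% DMSO; Schedule: enzyme reaction 45 min at room temperature, colour 5 min, stabilisation 30 min; Signal: Phosphate-binding colour reagent, absorbance read at 630 nm.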
# SUMO1-SIM PPI: modulators of human SUMO1-mediated protein-protein interactions; P63165; SUMO1 binding to a labelled peptide, TR-FRET, 1 h; inhibition, % at 20 µM; 360,000 compounds, 0.33% hits; in the data active = inhibition above about 37%
# STEP inh: STEP (human) phosphatase inhibition; 360,000 compounds, 0.25% hits; AID 588621; recombinant STEP, OMFP fluorogenic substrate, fluorescence; inhibition, % at 20 µM;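 active = inhibition at 20 µM, scaled per plate between control wells, above about 37%, limit read from the data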;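 also: 0% = DMSO with enzyme and substrate and 100% = substrate only without enzyme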
#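 Assay system: isolated STEP enzyme. Buffer or medium: pH 6.0 Bis-Tris with DTT and Tween 20. Also added: fluorogenic phosphatase substrate OMFP at 25 µM final. Dosing: 20 µM, 1% DMSO. Timing: 20 min reaction, room temperature, in the dark. Measured by: fluorescence intensity, excitation 480 nm, emission 540 nm. Evaluation: normalized % inhibition.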
# DNMT1 inh: inhibitors of human DNMT1; P26358; DNMT1 molecular beacon, Hinp1I cleavage, fluorescence; inhibition (reported as % activation of signal), % at 10 µM; 360,000 compounds, 0.83% hits; AID 588458; in the data active = inhibition above about 50%
# Scp-1 conf: Scp-1 (human) inhibition, single-dose confirmed; shares compounds with Scp1 inh; recombinant SCP-1 catalytic domain, phosphate release, malachite green absorbance; inhibition, % at 20 µM; 2,500 compounds, 61% hits; AID 540281;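 also: plate controls were DMSO with enzyme for no effect and buffer wells lacking enzyme for full effect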
# Scp-1 MG ctr: interferes with malachite green readout, flagging false Scp-1 hits; shares compounds with Scp1 inh; Colorimetric interference counterscreen, malachite green absorbance 630 nm; apparent inhibition (interference), % at 20 µM; 2,500 tested, under 10 active;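 also: compounds added after enzyme reaction finished so only phosphate colour detection is probed; plate controls were DMSO wells with completed Scp-1 reaction for no effect and substrate wells lacking enzyme for full effect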
# Scp1 DSF: Scp-1 (human) binding by thermal shift; thermal shift relative to vanadate control, % at 40 µM; Recombinant SCP1, Sypro Orange thermal shift Tm; shares compounds with Scp1 inh; 1,500 compounds, 25% hits;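 active = substances whose mean melting-temperature shift, as a percentage of the reference inhibitor's shift, reaches about 5.3%, limit read from the data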;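 also: 0% = Tm of DMSO wells and 100% = Tm with sodium orthovanadate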
# Numbers without * were called inactive; . = no result shown. The list is not random: actives were taken first. Their share in the collection is about 2.3%.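 The calls were made as follows, unless noted: active = inhibition of at least 30% at 20 µM; inactive = the rest.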
SMILES,LMPTP inh,Rpn11 block,Scp1 inh,SUMO1-SIM PPI,STEP inh,DNMT1 inh,Scp-1 conf,Scp-1 MG ctr,others
Cc1ccc(C(=O)COC(=O)c2ccc(Cl)c(N)c2)s1,0.2,-1.8,-6.1,-2.7,-1.4,-6.0,.,.,
CCOc1ccccc1-c1nc2c(s1)CCc1onc(-c3ccc(OC)cc3)c1-2,2.8,2.3,80.8*,9.2,-0.5,-1.0,-20.9,-23.6,
CCc1nn(CC(=O)NCCCc2ccccc2)c(=O)c2cc3c(OC)cccc3n12,12.5,-8.4,-11.0,-2.6,-0.3,48.9,.,.,
S=C1Nc2ccccc2CS1,-0.8,-3.6,.,-0.7,0.1,3.0,.,.,
COc1ccc(O)c(C(=O)c2cnn(-c3ccccc3)c2)c1,1.4,3.8,-5.2,-4.7,2.7,-0.9,.,.,
CCOC(=O)c1cccc(NC(=O)Cn2cc3c(n2)CCC(C)C3)c1 (configuration not stated),-0.3,-0.8,67.5*,6.5,3.0,0.6,-1.2,-9.8,
O=C(C[C@@H]1C/C=C\C[C@@H](Cc2ccc(F)cc2)C(=O)OCCNC1=O)N[C@H](CO)Cc1ccccc1,-1.1,2.2,41.8,3.7,-0.5,-2.3,.,.,
O=Cc1ccc(OCC(=O)NCC2CCCO2)cc1 (configuration not stated),-1.1,2.4,-1.2,-2.3,1.2,0.7,.,.,
COCCN(C(=O)c1cc(-c2ccco2)nc2ccccc12)c1c(N)n(Cc2ccccc2)c(=O)[nH]c1=O,14.1,-17.0,64.1*,-3.8,5.2,22.0,57.7*,-18.6,Scp1 DSF=-2.6
O=C(CSc1ccsc1[N+](=O)[O-])NCCc1ccc(Cl)cc1,10.3,3.4,33.1,-5.1,5.3,-0.6,.,.,
COc1ccccc1C(=O)Nc1c2c(nn1-c1cccc(C)c1C)CS(=O)(=O)C2,-1.1,25.7,72.8*,18.4,21.5,4.5,46.4*,-14.2,Scp1 DSF=-11.9
c1cnc2ccc3c(c2c1)COCO3,16.1,8.0,7.1,1.6,-1.4,-1.3,.,.,
Cc1ccc(S(=O)(=O)N(C)CCN(C)S(=O)(=O)c2ccc(C)cc2)cc1,3.8,0.1,-12.4,1.2,-1.3,4.6,.,.,
C=CCN(Cc1ccc(OC)c(OC)c1)C(=O)c1cc2cc(F)ccc2[nH]1,3.1,6.3,-6.8,-1.8,0.9,0.1,.,.,
CC(=O)c1cccc(OC(=O)c2ccc3c(=O)n4c(nc3c2)CCC4)c1,-0.1,-4.1,67.6*,-6.3,-0.9,-0.1,12.0,-9.8,
Cn1nc(-c2ccc(C(=O)Nc3ccc(F)cc3)cc2)c2ccccc2c1=O,3.0,25.3,59.6*,4.4,11.6,-1.3,41.5*,-16.1,Scp1 DSF=-11.1
Cc1c(C(=O)OC2CCCC2)[nH]c2c1C(=O)CC(c1ccco1)C2 (configuration not stated),37.4,-10.7,33.6,19.2,-1.3,13.7,.,.,
Fc1ccc2cnc(-c3ccccc3)c(-c3cc(C(F)(F)F)cc(C(F)(F)F)c3)c2c1,3.7,15.9,58.5*,9.4,3.1,22.9,22.1,-9.0,
CCCCN(CCCC)S(=O)(=O)c1ccc(NC(=O)Cc2cccs2)cc1,5.3,16.4,53.6*,-2.0,1.6,24.9,57.9*,-17.2,Scp1 DSF=7.6*
Brc1ccc2c(c1)C(c1ccc(N3CCOCC3)cc1)=NNC(c1cccs1)=N2,4.5,.,2.5,-6.1,-3.0,-12.6,.,.,
